According to ChEMBL document CHEMBL1123363, “(5-Amino-1,3-dimethyl-1H-pyrazol-4-yl)(2-fluorophenyl)methanones . A series of novel potential antipsychotic agents” (J Med Chem, 1986):
pIC50: −log10 of the molar value. Activity calls are given as the source filed them. No cut-off for these calls is given here.

Assays:
[1] = Inhibition of sidman avoid in squirrel monkeys after peroral administration; assay type: functional; settings: po
Procedure, shortened: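 Mature squirrel monkeys, trained on a modified Sidman avoidance lever schedule, were dosed orally and tested in 6-h sessions. Inhibition was expressed as % of each animal's own nondrug responding. At least three doses were given to four animals, with sessions at least 1 week apart. ED50 from nonlinear regression.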

[2] = Compound was tested for inhibition of extrapyramidal side effect test in cebus monkey; assay type: functional; settings: read-out: MED
Procedure, shortened: (§1)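 Groups of three to six were then dosed by gavage and observed hourly for 6–8 h for dystonia or dyskinesia. Any unequivocal sign counted as a positive response. Minimal effective dose was determined in at least three animals.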

Rattus norvegicus [3] = test: The compound was tested for inhibition of conditional avoid in rats after peroral administration; assay type: functional; settings: po
Procedure, shortened: (§2)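 Fasted male Wistar rats (150–250 g) were trained to jump to a platform at a buzzer to avoid grid shock (1.1 mA/s). After oral dosing they were tested every 20 min for 6 h over 19 trials, 10 rats per dose, each rat used once. Peak effect was the mean of the four consecutive trials with the largest effect, computed from response latency. ED50 read graphically from at least three doses.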

Mus musculus [4] = test: Compound was tested for inhibition of apomorphine-induced climbing in mice after intraperitoneal administration; assay type: functional; settings: ip
Procedure, shortened: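 Male Swiss–Webster mice (25–35 g), ten per dose, acclimated 30 min in cylindrical cages, dosed ip, then given apomorphine 3 mg/kg sc 1 h later. Climbing scored in 30-s tests every 5 min for 30 min, starting 15 min after apomorphine. At least three doses; ED50 by nonlinear regression.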

Rattus norvegicus [5] = test: Antagonized affect on the accumulation of the brain dopamine induced by butyrolactone (GBL) at 5 mg/kg after intraperitoneal administration; assay type: functional; parameters: scale not given: the % may be the effect or the level left
Adenylate cyclase = test: The compound was tested for adenylate cyclase activity in rat corpus striatum; assay type: tissue-based
Procedure, shortened: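 Striatal homogenates from male Long–Evans rats (200–300 g). Test substance concentration varied with dopamine held at 20 μM. Cyclic AMP formed was measured by radioimmunoassay, in triplicate.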

Dopamine receptor = test: Binding affinity for dopamine receptor in rat striatal membrane using [3H]haloperidol as radioligand; assay type: cell membranes, Striatum
Procedure, shortened: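 Nonspecific binding defined with (+)-butaclamol at 0.1 μM final. IC50 fitted by nonlinear curve fit from four or five concentrations in triplicate.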

Mus musculus [6] = organism: Mus musculus; test: Ability to inhibit locomotor activity using ataxia test.; assay type: functional; settings: read-out: MED
Procedure, shortened: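 Male Swiss–Webster mice (20–30 g, unfasted), nine per dose in groups of three, dosed ip in 0.2% methocel (dose as parent compound) 1 h before testing. Ataxia was scored first on an inverted screen over 60 s as % of mice falling. […] ED50 from at least three doses.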

Rattus norvegicus [7] = test: Suppression of conditional avoidance after peroral administration; assay type: functional; settings: po; procedure, shortened: as §2
Rattus norvegicus [8] = organism: Rattus norvegicus; test: Compound was tested for its potential to produce clonic seizures in rats; + indicates compound is causing seizures; assay type: functional, organism-based
Procedure, shortened: (§3)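 Any sign of seizure marked the compound as seizure-causing; the outcome was not quantified.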

Rattus norvegicus [9] = organism: Rattus norvegicus; test: Compound was tested for its potential to produce clonic seizures in rats; + indicates that they are causing seizures; assay type: functional, organism-based; procedure, shortened: as §3
[10] = Extrapyramidal side effect test in cebus monkey; assay type: functional; settings: read-out: MED; procedure, shortened: as §1
[11] = Compound was tested for inhibition of sidman avoid in squirrel monkeys after peroral administration; settings: Saimiri, po
Mus musculus [12] = test: Compound was tested for inhibition of locomotor activity and ataxia in mice after intraperitoneal administration; assay type: functional; settings: ip
Procedure, shortened: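 Unfasted male Swiss–Webster mice (20–30 g), nine per dose in groups of three, given compound ip in 0.2% methocel 1 h before testing. Ataxia assessed by 60-s inverted screen test, then photocell actophotometer locomotion recorded over 60 min as percent inhibition versus vehicle. At least three doses.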

[13] = target: T1, Beta-2 adrenergic receptor (Rattus norvegicus, UniProt P10608); test: (§4) Binding affinity against beta-2 adrenergic receptor in rat brain using [3H]DHA; assay type: tissue-based
Procedure, shortened: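 β2 binding on rat cerebellum membranes (male Long–Evans rats, 150–250 g) with [3H]dihydroalprenolol, 0.5 nM final. Nonspecific binding defined with (-)-alprenolol, 1 μM final. IC50 from four or five concentrations by nonlinear curve fit.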

Canis familiaris = test: Compound was tested for inhibition of emesis test in dogs administered perorally; antiemetic; assay type: functional, organism-based; settings: Canis lupus familiaris
Rattus norvegicus [14] = test: Compound was tested for inhibition of conditional avoid in rats after peroral administration; assay type: functional; settings: po
Procedure, shortened: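 Fasted male Wistar rats (150–250 g) trained to jump to a platform at a buzzer to avoid grid shock (1.1 mA/s). After oral dosing, tested every 20 min for 6 h over 19 trials, 10 rats per dose. Peak effect from four consecutive trials using response latency. ED50 read graphically from at least three doses.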

[15] = Binding affinity against […] in rat striatal membrane using [3H]haloperidol
Rattus norvegicus [16] = test: Antagonized affect on the accumulation of the brain dopamine induced by butyrolactone (GBL) at 10 mg/kg after intraperitoneal administration; assay type: functional; parameters: scale not given: the % may be the effect or the level left
Rattus norvegicus [17] = test: Compound was tested for serum prolactin assay method in rats at 1 mg/kg dose after peroral administration; assay type: functional; settings: route oral
Procedure, shortened: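 Seven-week-old male Sprague–Dawley rats, five per group, were dosed orally and killed by decapitation 1 h later. Serum prolactin from trunk blood was measured by radioimmunoassay with [125I]-PRL and expressed as % of control (mean ± SEM).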

Rattus norvegicus [18] = test: Compound was tested for its affect on the accumulation of the dopamine metabolite homovanillic acid (HAV) in the rat striatum at 1 mg/kg dose after peroral administration; assay type: functional; settings: route oral
Procedure, shortened: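 Male Long–Evans rats were dosed orally and decapitated 2 h later. Striatal HVA was isolated on Sephadex G-10 and measured spectrofluorometrically, expressed as % control ± SEM.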

[19] = target: T1, Beta-2 adrenergic receptor; test: as §4; assay type: tissue-based; remark: listed apart in the source
Procedure, shortened: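 β2 sites in rat cerebellum membranes (male Long-Evans, 150–250 g) with [3H]dihydroalprenolol at 0.5 nM final. (-)-Alprenolol at 1 μM final defined the reference. IC50 from four or five concentrations by nonlinear curve fit.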

[20] = target: Beta-1 adrenergic receptor (Rattus norvegicus, UniProt P18090); test: Binding affinity against beta-1 adrenergic receptor in rat brain using [3H]DHA; assay type: tissue-based
Procedure, shortened: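 β1 binding was run on rat cerebral cortex membranes from male Long–Evans rats (150–250 g) with [3H]dihydroalprenolol at 0.5 nM final. Nonspecific binding was defined with (−)-alprenolol at 1 μM final. IC50 from four or five concentrations by nonlinear curve fit.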

T1 sequence (P10608 whole entry): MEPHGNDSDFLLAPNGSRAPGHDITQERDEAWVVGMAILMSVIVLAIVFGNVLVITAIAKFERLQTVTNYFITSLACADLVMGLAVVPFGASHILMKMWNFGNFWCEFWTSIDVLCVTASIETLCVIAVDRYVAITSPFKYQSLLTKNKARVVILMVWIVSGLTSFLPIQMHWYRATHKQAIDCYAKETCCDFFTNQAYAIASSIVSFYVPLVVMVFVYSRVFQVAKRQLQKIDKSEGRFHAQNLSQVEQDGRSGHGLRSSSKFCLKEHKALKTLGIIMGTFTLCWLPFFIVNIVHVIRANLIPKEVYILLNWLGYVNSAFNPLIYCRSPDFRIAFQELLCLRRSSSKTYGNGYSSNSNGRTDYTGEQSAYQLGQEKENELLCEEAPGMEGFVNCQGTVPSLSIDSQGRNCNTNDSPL
Sequence of Beta-1 adrenergic receptor (P18090 whole entry): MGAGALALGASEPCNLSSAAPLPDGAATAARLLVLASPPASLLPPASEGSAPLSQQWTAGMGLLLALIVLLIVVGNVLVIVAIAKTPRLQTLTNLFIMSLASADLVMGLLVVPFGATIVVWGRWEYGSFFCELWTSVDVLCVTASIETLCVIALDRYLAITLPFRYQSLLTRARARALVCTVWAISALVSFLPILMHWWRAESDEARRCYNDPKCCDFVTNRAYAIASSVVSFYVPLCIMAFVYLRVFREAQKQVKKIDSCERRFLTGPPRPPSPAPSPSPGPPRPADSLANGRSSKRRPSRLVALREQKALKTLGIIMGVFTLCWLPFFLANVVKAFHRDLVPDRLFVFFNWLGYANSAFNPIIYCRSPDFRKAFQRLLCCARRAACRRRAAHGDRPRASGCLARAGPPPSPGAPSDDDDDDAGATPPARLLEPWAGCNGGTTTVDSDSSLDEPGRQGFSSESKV

SMILES | IC50 (Dopamine receptor) | minimal effective dose (Mus musculus [6]) | ED50 (Rattus norvegicus [7]) | other results
CSc1ccc2c(c1)N(CCC1CCCCN1C)c1ccccc1S2 (stereo not given) [THIORIDAZINE] |  |  |  | ED50 [1]: 4.3 mg/kg; minimal effective dose [2]: 2.5 mg/kg; ED50 (Rattus norvegicus [3]): 5.8 mg/kg; ED50 (Mus musculus [4]): 3.4 mg/kg
CN1CCc2cccc3c2[C@H]1Cc1ccc(O)c(O)c1-3 [APOMORPHINE] |  |  |  | Control (Rattus norvegicus [5]): 75%
OCCN1CCN(CCCN2c3ccccc3Sc3ccc(C(F)(F)F)cc32)CC1 [FLUPHENAZINE] |  |  |  | IC50 (Adenylate cyclase): 0.08 µM
Cc1nn(C)c(NC(=O)CN2CCCCC2)c1C(=O)c1ccccc1F | > 10 µM | 30 mg/kg | > 100 mg/kg | 
Cc1nn(C)c(N(C)S(C)(=O)=O)c1C(=O)c1ccccc1F |  | > 90 mg/kg |  | Clonic seizures (Rattus norvegicus [8]): causing seizures
Cc1nn(C)c(NC(=O)CCN2CCCC2)c1C(=O)c1ccccc1F | > 10 µM | 100 mg/kg | 15 mg/kg | 
CNc1c(C(=O)c2ccccc2F)c(C)nn1C |  | 30 mg/kg |  | Clonic seizures (Rattus norvegicus [8]): causing seizures
Cc1nn(C)c(NC(=O)CN2CCC3(CC2)C(=O)NCN3c2ccccc2)c1C(=O)c1ccccc1F | > 10 µM | 100 mg/kg | 15.5 mg/kg | 
Cc1nn(C)c(N(C)C(=O)C(F)(F)F)c1C(=O)c1ccccc1F |  | > 100 mg/kg |  | Clonic seizures (Rattus norvegicus [8]): causing seizures
Cc1nn(C)c(NC(=O)CN2CCC(c3ccccc3)CC2)c1C(=O)c1ccccc1F | > 10 µM | 30 mg/kg | 100 mg/kg | 
Cc1nn(C)c(NC(=O)CNCCCN(C)C)c1C(=O)c1ccccc1F | > 10 µM | 80 mg/kg | 56 mg/kg | 
Cc1nn(C)c(NC(=O)C(Cl)Cl)c1C(=O)c1ccccc1F |  | 30 mg/kg |  | Clonic seizures (Rattus norvegicus [9]): causing seizures
Cc1nn(C)c(NC(=O)CNCCN2CCCCC2)c1C(=O)c1ccccc1F | > 10 µM | 30 mg/kg | 38 mg/kg | 
CCCNc1c(C(=O)c2ccccc2F)c(C)nn1C |  | < 10 mg/kg |  | Clonic seizures (Rattus norvegicus [8]): causing seizures
Cc1nn(C)c(NC(=O)CNCCCN2CCCC(C)C2)c1C(=O)c1ccccc1F (stereo not given) | > 10 µM | 100 mg/kg | 100 mg/kg | 
Cc1nn(C)c(NC(=O)CN2CCCC2)c1C(=O)c1ccccc1F | > 10 µM | 30 mg/kg | 48 mg/kg | 
Cc1nn(C)c(NC(=O)C(C)N2CCCC2)c1C(=O)c1ccccc1F (stereo not given) | > 10 µM | 100 mg/kg | > 100 mg/kg | 
CN1CCN(C2=Nc3cc(Cl)ccc3Nc3ccccc32)CC1 [CLOZAPINE] |  |  |  | minimal effective dose [10]: > 30 mg/kg; ED50 [11]: 4.1 mg/kg; ED50 (Mus musculus [12]): 5.65 mg/kg; pIC50 [13]: < 5.00; MED (Canis familiaris): Active; ED50 (Rattus norvegicus [14]): 22 mg/kg; ED50 (Mus musculus [4]): 10 mg/kg
Cc1nn(C)c(NC(=O)C(C)(C)N2CCCC2)c1C(=O)c1ccccc1F | > 10 µM | > 100 mg/kg | > 56 mg/kg | 
Cc1nn(C)c(NC(=O)CNCCCNC(C)(C)C)c1C(=O)c1ccccc1F |  | 30 mg/kg | 46 mg/kg | IC50 [15]: > 10 µM
CC(C)C[C@H]1C(=O)N2CCC[C@H]2[C@]2(O)O[C@](NC(=O)[C@@H]3C=C4c5cccc6[nH]c(Br)c(c56)C[C@H]4N(C)C3)(C(C)C)C(=O)N12 [BROMOCRIPTINE] |  |  |  | Control (Rattus norvegicus [16]): 82.4%; Control (Rattus norvegicus [17]): 32.7%
O=C(CCCN1CCC(O)(c2ccc(Cl)cc2)CC1)c1ccc(F)cc1 [HALOPERIDOL] |  |  |  | Control (Rattus norvegicus [18]): 348.9%; pIC50 [19]: < 5.00; Control (Rattus norvegicus [17]): 224%; pIC50 [20]: < 5.00
Cc1nn(C)c(N(C)C(=O)CNCCCN2CCCCC2C)c1C(=O)c1ccccc1F (stereo not given) | > 10 µM | > 100 mg/kg | > 100 mg/kg | 
Cc1nn(C)c(NC(=O)CNCCN(C(C)C)C(C)C)c1C(=O)c1ccccc1F | > 10 µM | 100 mg/kg | 71 mg/kg | 
Cc1nn(C)c(NC(=O)CN(C)CCCN2CCCCC2C)c1C(=O)c1ccccc1F (stereo not given) | > 10 µM | 30 mg/kg | 21 mg/kg | 
CC(=O)Nc1c(C(=O)c2ccccc2F)c(C)nn1C |  | 30 mg/kg |  | Clonic seizures (Rattus norvegicus [8]): causing seizures
Cc1nn(C)c(NC(=O)CNCCCN2CCC(C)CC2)c1C(=O)c1ccccc1F | > 10 µM | 100 mg/kg |  | 
Cc1nn(C)c(NC(=O)C(F)(F)F)c1C(=O)c1ccccc1F |  | < 10 mg/kg |  | Clonic seizures (Rattus norvegicus [8]): causing seizures
Cc1nn(C)c(NC(=O)CNCCCN2CCCCC2)c1C(=O)c1ccccc1F | > 10 µM | 100 mg/kg | 16 mg/kg | 
